Assay results: ChEMBL document CHEMBL2010694, “Indolyl and dihydroindolyl N-glycinamides as potent and in vivo active NPY5 antagonists” (Bioorg Med Chem Lett, 2012)

Experiments:
Liver microsomes [1] = assay: Intrinsic clearance in human liver microsomes at 1 uM by LC/MS analysis; assay type: ADME, Microsome
Procedure, shortened: (§1)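 Compound incubated with human or rat liver microsomes; reaction quenched with acetonitrile, centrifuged, and remaining drug in supernatant measured by LC/MS to estimate T1/2, from which intrinsic clearance was derived.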

Plasma = assay: Plasma concentration in Sprague-Dawley rat at 10 mg/kg, po by LC-MS/MS analysis; assay type: ADME, organism-based; parameters: dose 10 mg/kg, route oral; conditions: in vivo
Procedure, shortened: (§2)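 Male Sprague-Dawley rats (300–350 g), femoral artery cannulated; single 10 mg/kg oral dose in an appropriate vehicle, N = 3. Blood taken predose, 1, 2 and 4 h; brains then collected and stored at -80 °C. Equal portions of plasma or homogenized brain from the three rats pooled per time point, protein precipitated, quantified by LC/MS/MS.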

Liver microsomes [2] = assay: Intrinsic clearance in rat liver microsomes at 1 uM by LC/MS analysis; assay type: ADME, Microsome; procedure, shortened: as §1
Brain = assay: Drug uptake in Sprague-Dawley rat brain at 10 mg/kg, po by LC-MS/MS analysis; assay type: ADME, organism-based; parameters: dose 10 mg/kg, route oral; conditions: in vivo, read-out: Drug uptake; procedure, shortened: as §2
[3] = biological target: T1, Neuropeptide Y receptor type 5 (Homo sapiens, UniProt Q15761); assay: Displacement of [125I]peptide YY from human NPY5 receptor
T1 sequence (Q15761 whole entry): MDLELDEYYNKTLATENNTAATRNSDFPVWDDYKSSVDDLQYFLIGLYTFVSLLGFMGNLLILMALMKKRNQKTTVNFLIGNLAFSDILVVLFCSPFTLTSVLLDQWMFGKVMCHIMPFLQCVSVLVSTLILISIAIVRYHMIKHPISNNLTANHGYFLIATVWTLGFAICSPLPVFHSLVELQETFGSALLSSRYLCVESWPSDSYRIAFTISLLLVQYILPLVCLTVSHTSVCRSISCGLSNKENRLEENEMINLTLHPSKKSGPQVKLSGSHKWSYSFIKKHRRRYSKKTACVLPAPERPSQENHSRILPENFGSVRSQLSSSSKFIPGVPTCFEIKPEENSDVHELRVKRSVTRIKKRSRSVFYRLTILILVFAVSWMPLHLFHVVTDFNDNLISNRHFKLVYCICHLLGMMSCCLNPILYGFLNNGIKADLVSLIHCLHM

CLH (Liver microsomes [1]) [L/min]	concentration (Plasma) [nM]	CLH (Liver microsomes [2]) [mL/min]	concentration (Brain) [nM]	Ki [3] [nM]	Compound
1.4	2680	21	117	4	CC(C)S(=O)(=O)NC[C@H]1CC[C@H](NC(=O)CN2CCc3cc(F)ccc32)CC1
3.1	6140	54	477	3.5	Cc1ccc2c(c1)CCN2CC(=O)N[C@H]1CC[C@H](CNS(=O)(=O)C(C)C)CC1
0.6	1300	11	100	2.2	CC(C)S(=O)(=O)NC[C@H]1CC[C@H](NC(=O)Cn2ccc3cc(F)ccc32)CC1
